Activity calls are given as the source filed them. Rule as the data show it, unless noted: active = inhibition above about 30%; inactive = the rest.
Experiments:
[1] = reducers of endogenous Her2 protein level, primary screen, SKBR3 breast tumor cells, AlphaScreen, ATP viability (AID 461;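 active = Her2 level under about 52% in both replicate screens, with viability over 70% of control, limit read from the data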;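 as to Her2 level: lower value means less Her2 protein in the cells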;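 as to viability: percent of carrier control wells set as 100% viability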); settings: 18-24 h, measured here: SKBR3 viability, ATP luminescence, at 10 µM
[2] = molecular target: Receptor tyrosine-protein kinase erbB-2 (Homo sapiens) (UniProt P04626); test: as above; settings: 18-24 h, at 10 µM, stronger effect = lower value
Receptor tyrosine-protein kinase erbB-2 (Homo sapiens), sequence (P04626 whole entry, looked up): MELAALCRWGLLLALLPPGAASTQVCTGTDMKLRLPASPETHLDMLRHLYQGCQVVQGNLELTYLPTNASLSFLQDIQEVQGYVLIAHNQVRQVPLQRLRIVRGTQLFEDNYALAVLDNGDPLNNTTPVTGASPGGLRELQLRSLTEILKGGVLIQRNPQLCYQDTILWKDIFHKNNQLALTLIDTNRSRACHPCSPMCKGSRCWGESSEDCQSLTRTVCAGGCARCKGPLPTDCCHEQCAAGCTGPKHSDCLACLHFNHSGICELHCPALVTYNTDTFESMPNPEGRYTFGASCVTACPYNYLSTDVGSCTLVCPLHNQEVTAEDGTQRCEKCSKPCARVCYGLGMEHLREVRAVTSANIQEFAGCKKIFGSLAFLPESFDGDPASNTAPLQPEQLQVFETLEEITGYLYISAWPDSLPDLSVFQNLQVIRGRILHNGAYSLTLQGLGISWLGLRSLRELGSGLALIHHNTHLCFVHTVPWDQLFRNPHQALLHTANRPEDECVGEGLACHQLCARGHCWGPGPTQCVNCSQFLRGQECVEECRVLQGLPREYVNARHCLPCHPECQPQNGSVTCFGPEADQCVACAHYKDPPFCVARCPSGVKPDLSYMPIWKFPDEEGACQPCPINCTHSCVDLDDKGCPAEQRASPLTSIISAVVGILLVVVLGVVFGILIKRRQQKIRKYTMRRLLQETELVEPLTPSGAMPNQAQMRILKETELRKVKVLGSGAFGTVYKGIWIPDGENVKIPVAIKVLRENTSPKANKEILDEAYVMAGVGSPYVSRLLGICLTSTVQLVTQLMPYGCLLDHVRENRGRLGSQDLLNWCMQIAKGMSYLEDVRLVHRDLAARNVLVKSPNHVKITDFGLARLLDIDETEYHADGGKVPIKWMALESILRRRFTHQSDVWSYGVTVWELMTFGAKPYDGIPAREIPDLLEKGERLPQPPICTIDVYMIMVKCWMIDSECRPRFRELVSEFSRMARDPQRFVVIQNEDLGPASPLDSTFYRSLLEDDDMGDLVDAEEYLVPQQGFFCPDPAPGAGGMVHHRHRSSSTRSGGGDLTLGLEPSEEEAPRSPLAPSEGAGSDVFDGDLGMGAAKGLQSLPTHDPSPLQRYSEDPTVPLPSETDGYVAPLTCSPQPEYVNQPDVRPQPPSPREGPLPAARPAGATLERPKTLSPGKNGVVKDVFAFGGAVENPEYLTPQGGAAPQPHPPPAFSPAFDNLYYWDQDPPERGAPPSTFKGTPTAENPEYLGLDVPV

[3] = SK-BR-3 cell growth inhibitors, pilot screen, 24 h, human (AID 572;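 active = viability at or below 10% of carrier control in both of two separate runs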;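 also: compound exposure lasted between 18 and 24 h rather than exactly 24 h; 100% = carrier-treated control wells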); settings: SK-BR-3 viability, CellTiter-Glo luminescence, at 10 µM, stronger effect = lower value
[4] = HUVEC growth inhibition – cell-based, human, primary screen (AID 575;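 active = viability at or below 30% in both replicate assays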;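 also: 100% = median of untreated cell wells with 0.1% DMSO on each plate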); settings: HUVEC proliferation, CellTiter-Glo luminescence, 72 h; at 10 µM; stronger effect = lower value
Outline: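 Test system: HUVEC primary cells. Quantity: 1250 endothelial cells in each well. Dosing: single-point 10 µM, DMSO 0.1% final. Incubation: 72 h treatment at 37 °C. Measured by: CTG luminescence. Control set: DMSO cell controls and MePR drug controls. Plate: collagen-coated 384-well format.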

[5] = growth inhibitors of H69AR lung tumor, primary screen, human, duplicate replicates (AID 580;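 active = viability at or under a set limit in both replicates, limit being median viability minus 3 SD, cut at about 48% in these data, passing the limit was not always enough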;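 also: 100% = mean luminescence of untreated wells and 0% = no signal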); settings: H69AR lung tumor cells viability, ATP luminescence, 72 h; at 10 µM; stronger effect = lower value
[6] = reversal of MRP1-mediated doxorubicin resistance, pilot screen, H69AR cells, doxorubicin co-treatment (AID 601;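 active = viability loss from added drug above about 55%, and viability with drug at most 40%, in both replicates, limit read from the data, passing the limit was not always enough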); settings: CellTiter-Glo, 72 h, at 10 µM; for differential viability (reversal): stronger effect = higher value
[7] = 384-well plate pilot, post-Golgi transport modulator project, inhibition of yeast transport mutant growth (AID 636; in the data active = inhibition above about 31%); settings: absorbance 615 nm, about 18 h, stronger effect = higher value
[8] = growth suppression of yeast trafficking mutant, preliminary HTS, modulators of trafficking downstream of Golgi apparatus project, 1536-format plate, OD 615 nm (AID 637); settings: yeast transport mutant growth, absorbance 615 nm, 18 h; stronger effect = higher value
[9] = H69AR cells + 2 uM doxorubicin, measured here: viability with 2 uM doxorubicin, stronger effect = lower value
[10] = H69AR cells, compound alone cytotoxicity

Compound	viability [1]	Her2 level [2]	viability [3]	viability [4]	viability [5]	differential viability (reversal) ([6]; H69AR cells + 2 uM doxorubicin)	viability [6, 9]	viability [6, 10]	inhibition [7]	inhibition [8]
O=c1[nH]c2ccc(S(=O)(=O)N3CCN(C4CCCCC4)CC3)cc2[nH]c1=O	90.5%	104% (inactive)	90.5% (inactive)	91.8% (inactive)	103% (inactive)	9.67% (inactive)	93.7%	103%	0.92% (inactive)	-12.6% (inactive)
COCCN(C(=O)CNC(=O)c1ccco1)C(C(=O)NC1CCCCC1)c1cccc(OC)c1 (stereo not given)	96%	103% (inactive)	96% (inactive)	88.1% (inactive)	102% (inactive)	12.6% (inactive)	89.6%	102%	-1.3% (inactive)	-1.17% (inactive)
Cc1cccc(N(C)C(=O)c2cc3cc4ccc(C)cc4nc3o2)c1	89%	73.5% (inactive)	89% (inactive)	57.1% (inactive)	12% (active)	-36.7% (inactive)	48.8%	12%	-4% (inactive)	-4.26% (inactive)
COc1ccc(C(=O)N2CCN(C3CCCCC3)CC2)c(OC)c1	82.5%	104% (inactive)	82.5% (inactive)	88.3% (inactive)	95.3% (inactive)	0.4% (inactive)	94.9%	95.3%	-2.53% (inactive)	11.8% (inactive)
COCCn1c(=O)[nH]c2cc(C(=O)N3CCN(Cc4ccc5c(c4)OCO5)CC3)ccc2c1=O	93.5%	106% (inactive)	93.5% (inactive)	117% (inactive)	93.1% (inactive)	-1.86% (inactive)	94.9%	93.1%	1.47% (inactive)	9.34% (inactive)
O=C(COn1nnc2ccc(C(F)(F)F)cc21)Nc1nnc(-c2ccccc2)o1	87%	92.5% (inactive)	87% (inactive)	68.2% (inactive)	97.8% (inactive)	15.5% (inactive)	82.3%	97.8%	-7.76% (inactive)	-3.27% (inactive)
Cc1cc(Cn2ccnc2)c(C)cc1Cn1ccnc1	82%	91.5% (inactive)	82% (inactive)	107% (inactive)	101% (inactive)	6.74% (inactive)	94.1%	101%	-3.6% (inactive)	-0.32% (inactive)
O=C(O)CCC(=O)Nc1nc(-c2ccccc2)cs1	92%	84.5% (inactive)	92% (inactive)	98.5% (inactive)	91.3% (inactive)	-4.88% (inactive)	96.1%	91.3%	-6.4% (inactive)	-1.48% (inactive)
CC1CCN(c2oc(-c3cccc4ccccc34)nc2C#N)CC1	104%	72.5% (inactive)	104% (inactive)	81.7% (inactive)	91.7% (inactive)	9.42% (inactive)	82.3%	91.7%	-5.53% (inactive)	-7.33% (inactive)
CCn1c(CSc2nnc(-c3cccnc3)n2-c2ccccc2C)nc2cc(C(=O)O)ccc21	95.5%	109% (inactive)	95.5% (inactive)	94% (inactive)	99.1% (inactive)	11.4% (inactive)	87.8%	99.1%	-3.56% (inactive)	-7.3% (inactive)
O=C(COc1ccc(S(=O)(=O)N2CCCC2)cc1Cl)NC1CC1	126%	108% (inactive)	126% (inactive)	112% (inactive)	101% (inactive)	7.76% (inactive)	93.2%	101%	-5.68% (inactive)	3.67% (inactive)
Cc1cccc(N(C)C(=O)c2coc(=O)c3ccccc23)c1	85%	81% (inactive)	85% (inactive)	82.9% (inactive)	85.8% (inactive)	-2.86% (inactive)	88.7%	85.8%	-3.16% (inactive)	-1.64% (inactive)
CCSc1nc2ccccc2n1CCC(=O)O	99%	91.5% (inactive)	99% (inactive)	101% (inactive)	109% (inactive)	15.9% (inactive)	93.4%	109%	-5.21% (inactive)	1.11% (inactive)
Cc1ccc(S(=O)(=O)N(C)c2ccc(OCC(=O)OCc3c(C)noc3C)cc2)cc1	92.5%	97% (inactive)	92.5% (inactive)	95.4% (inactive)	105% (inactive)	6.56% (inactive)	98.6%	105%	-1.71% (inactive)	-10.3% (inactive)
Cc1ccc(N(Cc2ccco2)C(=O)c2cccc(S(=O)(=O)N(C)C)c2)cc1	97.5%	104% (inactive)	97.5% (inactive)	88.4% (inactive)	96.7% (inactive)	-2.84% (inactive)	99.6%	96.7%	0.53% (inactive)	-1% (inactive)
COc1ccc(N2C(=O)C3C4C=CC(C4)C3C2=O)nn1 (stereo not given)	104%	106% (inactive)	104% (inactive)	99.6% (inactive)	99.2% (inactive)	17.4% (inactive)	81.8%	99.2%	-0.91% (inactive)	-4.59% (inactive)

Compound	viability [1]	Her2 level [2]	viability [3]	viability [4]	viability [5]	differential viability (reversal) ([6]; H69AR cells + 2 uM doxorubicin)	viability [6, 9]	viability [6, 10]	inhibition [7]	inhibition [8]
COc1cccc(-n2c(C)nc3c(cnn3-c3ccc(Cl)cc3)c2=O)c1	92.5%	86% (inactive)	92.5% (inactive)	79.8% (inactive)	76.3% (inactive)	-1.66% (inactive)	78%	76.3%	-4.47% (inactive)	4.19% (inactive)
COc1ccc(S(=O)(=O)NCc2ccc(C(=O)O)cc2)cc1	102%	99% (inactive)	102% (inactive)	107% (inactive)	95.8% (inactive)	-10.6% (inactive)	106%	95.8%	-3.77% (inactive)	-3.33% (inactive)
Cc1oc(-c2ccccc2F)nc1CS(=O)(=O)CC(=O)N1CCCCCC1	99%	108% (inactive)	99% (inactive)	101% (inactive)	100% (inactive)	13.4% (inactive)	87.1%	100%	1.07% (inactive)	-3.28% (inactive)
Cc1cccc(-n2ncc3c(N)ncnc32)c1	94.5%	83.5% (inactive)	94.5% (inactive)	51.3% (inactive)	98.3% (inactive)	17.7% (inactive)	80.6%	98.3%	-4.67% (inactive)	-1.31% (inactive)
COc1cc(OC)cc(-c2nc3nc(C)c(CCC(=O)O)c(C)n3n2)c1	106%	81.5% (inactive)	106% (inactive)	80.1% (inactive)	91.5% (inactive)	7.47% (inactive)	84%	91.5%	-4.08% (inactive)	0.18% (inactive)
CCOC(=O)CSc1nc2ccccc2c(=O)n1NC(=O)c1ccccc1	120%	78% (inactive)	120% (inactive)	86.6% (inactive)	87.4% (inactive)	7% (inactive)	80.4%	87.4%	-3.29% (inactive)	-1.75% (inactive)
Brc1ccc(C2=Nn3c(nnc3-c3ccncc3)SC2)cc1	94.5%	79.5% (inactive)	94.5% (inactive)	82.8% (inactive)	77.1% (inactive)	-14.3% (inactive)	91.4%	77.1%	-2.89% (inactive)	-0.36% (inactive)
O=C(NCc1cccnc1)c1ccc(Cl)c(Cl)c1	89%	75% (inactive)	89% (inactive)	95.2% (inactive)	96.8% (inactive)	9.16% (inactive)	87.7%	96.8%	-1.33% (inactive)	3.61% (inactive)
COC(=O)c1ccnc(/C=N/O)c1	95%	76% (inactive)	95% (inactive)	99.8% (inactive)	88.1% (inactive)	7.13% (inactive)	81%	88.1%	-3.92% (inactive)	2.7% (inactive)
Cc1nn(-c2ccccc2)c2c1C(O)n1c(nc3ccccc31)S2 (stereo not given)	91%	77.5% (inactive)	91% (inactive)	50.9% (inactive)	26.2% (active)	-8.14% (inactive)	34.4%	26.2%	-6.85% (inactive)	-0.79% (inactive)
CCCCC(=O)Nc1c(O)c2ccccc2[nH]c1=O	95.5%	107% (inactive)	95.5% (inactive)	108% (inactive)	98.3% (inactive)	-2.29% (inactive)	101%	98.3%	-6.93% (inactive)	-8.69% (inactive)
Clc1ccc(OCCCn2cncn2)cc1Cl	104%	99% (inactive)	104% (inactive)	92.5% (inactive)	80.2% (inactive)	-6.33% (inactive)	86.5%	80.2%	2.03% (inactive)	16.4% (inactive)
CC(=O)Nc1ccc(NS(=O)(=O)c2ccc(Cl)c(C(=O)O)c2)cc1	106%	108% (inactive)	106% (inactive)	100% (inactive)	103% (inactive)	9.96% (inactive)	92.8%	103%	-4.61% (inactive)	-3.17% (inactive)
COc1ccc(-c2nnc(SCC(=O)Nc3cc(C)on3)n2C)cc1OC	101%	90% (inactive)	101% (inactive)	108% (inactive)	105% (inactive)	11.9% (inactive)	92.6%	105%	-6.22% (inactive)	4.59% (inactive)
CCCn1c(SCC(=O)Nc2cc(C)on2)nc2c1c(=O)n(C)c(=O)n2C	100%	118% (inactive)	100% (inactive)	87% (inactive)	100% (inactive)	15.7% (inactive)	84.6%	100%	0% (inactive)	-4.19% (inactive)
CCOC(=O)CSc1nc2cc(C(=O)N3CCC(C(N)=O)CC3)ccc2c(=O)n1-c1ccccc1	98%	95% (inactive)	98% (inactive)	76.5% (inactive)	100% (inactive)	7.63% (inactive)	92.4%	100%	-3.95% (inactive)	-4.17% (inactive)

From PubChem BioAssay
